Experimental data taken from ChEMBL document CHEMBL1139439, “Folate-synthesizing enzyme system as target for development of inhibitors and inhibitor combinations against Candida albicans-synthesis and biological activity of new 2,4-diaminopyrimidines and 4'-substituted 4-aminodiphenyl sulfones” (J Med Chem, 2004).
Values after ≈ are worked out from the molar mass of the structure shown.

Assays:
Dihydrofolate reductase [1] = target: T1, Dihydrofolate reductase (Candida albicans, UniProt P22906); test: Inhibitory activity against cell free dihydrofolate reductase (DHFR) from Candida albicans; conditions: for IC50: read-out: I50
T1 sequence (P22906 whole entry): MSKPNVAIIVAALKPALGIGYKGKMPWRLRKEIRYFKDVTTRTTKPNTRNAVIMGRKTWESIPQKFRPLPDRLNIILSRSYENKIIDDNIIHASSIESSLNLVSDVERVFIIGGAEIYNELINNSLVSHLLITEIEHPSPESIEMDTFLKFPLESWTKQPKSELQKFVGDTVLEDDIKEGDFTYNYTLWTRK

Dihydrofolate reductase [2] = target: T2, Dihydrofolate reductase (Rattus norvegicus, UniProt Q920D2); test: Inhibitory activity against cell free dihydrofolate reductase (DHFR) from rat; conditions: for IC50: read-out: I50
T2 sequence (Q920D2 whole entry): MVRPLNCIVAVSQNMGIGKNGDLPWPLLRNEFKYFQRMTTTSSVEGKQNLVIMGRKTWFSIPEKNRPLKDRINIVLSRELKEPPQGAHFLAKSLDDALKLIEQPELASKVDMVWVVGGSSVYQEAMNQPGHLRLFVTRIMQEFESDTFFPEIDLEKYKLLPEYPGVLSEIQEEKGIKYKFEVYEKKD

[3] = Inhibitory activity against dihydropteroic acid synthase (SYN) from Mycobacterium lufu (DDS resistant); conditions: read-out: I50
[4] = Inhibitory activity against dihydropteroic acid synthase (SYN) from candida albicans; conditions: read-out: I50
Outline: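 Partially purified SYN extract was prepared from C. albicans ATCC 11651 and incubated with sulfones at pH 8.4. Periodic samples were quenched with trichloroacetic acid, and folate formed was quantified by bioassay with folate-requiring Streptococcus faecium. I50 is the concentration giving a 50% decrease in dihydropteroic acid production versus the uninhibited control.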

[5] = target: T3, Dihydropteroate synthetase, putative (Plasmodium berghei str. ANKA, UniProt A0A113T0T6); test: (§1) Inhibitory activity against dihydropteroic acid synthase (SYN) from Plasmodium berghei; conditions: read-out: I50
T3 sequence (A0A113T0T6 whole entry): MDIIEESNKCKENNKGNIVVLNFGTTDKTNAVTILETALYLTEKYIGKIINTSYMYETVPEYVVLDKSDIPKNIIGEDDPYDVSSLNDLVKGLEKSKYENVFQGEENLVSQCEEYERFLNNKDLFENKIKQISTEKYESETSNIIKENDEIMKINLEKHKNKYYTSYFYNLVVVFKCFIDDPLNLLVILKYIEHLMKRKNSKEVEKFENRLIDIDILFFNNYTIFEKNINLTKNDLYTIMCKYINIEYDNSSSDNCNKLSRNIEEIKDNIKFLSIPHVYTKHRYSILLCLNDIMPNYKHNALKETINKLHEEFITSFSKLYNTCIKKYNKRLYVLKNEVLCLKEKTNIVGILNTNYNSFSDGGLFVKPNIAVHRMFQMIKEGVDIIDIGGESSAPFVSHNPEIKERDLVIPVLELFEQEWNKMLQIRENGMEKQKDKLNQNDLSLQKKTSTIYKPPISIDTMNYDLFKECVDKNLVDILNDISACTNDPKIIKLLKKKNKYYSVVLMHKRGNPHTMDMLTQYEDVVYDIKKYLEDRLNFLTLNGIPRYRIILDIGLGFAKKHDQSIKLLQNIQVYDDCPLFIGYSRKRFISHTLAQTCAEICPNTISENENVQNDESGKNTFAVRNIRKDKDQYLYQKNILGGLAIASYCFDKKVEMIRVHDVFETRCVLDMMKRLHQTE

[6] = Inhibitory activity against dihydropteroic acid synthase (SYN) from Escherichia coli; conditions: read-out: I50
[7] = Inhibitory activity against dihydropteroic acid synthase (SYN) from Mycobacterium lufu (DDS sensitive); conditions: read-out: I50
Candida albicans [8] = test: Inhibitory effect on Candida albicans wild type YEM30 Strain; format: functional
Outline: (§2)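 MICs were determined by serial dilution in RPMI medium. MIC is the lowest concentration giving culture turbidity ≤20% of the control culture.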

Candida albicans [9] = test: Inhibitory effect on Candida albicans wild type YEM14 Strain; format: functional; outline: as §2
Candida albicans [10] = test: Inhibitory effect on Candida albicans YEM13 BENup Strain; format: functional; outline: as §2
Candida albicans [11] = test: Inhibitory effect on Candida albicans YEM27 quad deletion Strain; format: functional; outline: as §2
Candida albicans [12] = test: Inhibitory effect on Candida albicans YEM12 Strain; format: functional; outline: as §2
Candida albicans [13] = test: Inhibitory effect on Candida albicans YEM15 CDR1CDR2up Strain; format: functional; outline: as §2
Nakaseomyces glabratus [14] = test: Inhibitory effect on Candida glabrata YEM88 CgCDR1 CgCDR2up Strain; format: functional
Outline: (§3)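 For C. glabrata strains, MICs were determined by serial dilution in RPMI medium and read after 48 h. MIC is the lowest concentration giving turbidity ≤20% of the control culture.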

Nakaseomyces glabratus [15] = test: Inhibitory effect on Candida glabrata YEM216 pCDR1pCDR2pBEN YEM75 WT Strain; format: functional; outline: as §3
Nakaseomyces glabratus [16] = test: Inhibitory effect on Candida glabrata YEM75 WT Strain; format: functional; outline: as §3
[17] = target: T4, Dihydropteroate synthetase, putative (Plasmodium berghei str. ANKA) (UniProt A0A113T0T6); test: as §1
T4 sequence (whole entry): T3 sequence (A0A113T0T6 whole entry)

Nc1ncc(Cc2ccccc2)c(N)n1
IC50 (Dihydrofolate reductase [1]): 90.5 µM
I50 (Dihydrofolate reductase [2]): 115.3 uM l-1

COc1ccc(CNc2cnc(N)nc2N)cc1
IC50 (Dihydrofolate reductase [1]): 52.3 µM
I50 (Dihydrofolate reductase [2]): 146.2 uM l-1

COc1cc(Cc2cnc(N)nc2N)cc(OC)c1OCCCNc1ccc(N(C)C)cc1
IC50 (Dihydrofolate reductase [1]): 0.97 µM

Cc1ccc(S(=O)(=O)NCCCCOc2ccc(Cc3cnc(N)nc3N)cc2)cc1
IC50 (Dihydrofolate reductase [1]): 0.581 µM
IC50 (Dihydrofolate reductase [2]): 1.72 µM

COc1cc(COc2cnc(N)nc2N)ccc1OCCCc1ccccc1
IC50 (Dihydrofolate reductase [1]): 6.13 µM
IC50 (Dihydrofolate reductase [2]): 58.3 µM

CC(C)(C)c1ccc(COc2cnc(N)nc2N)cc1
IC50 (Dihydrofolate reductase [1]): 23.8 µM
I50 (Dihydrofolate reductase [2]): 106 uM l-1

Nc1ncc(OCc2ccccc2)c(N)n1
IC50 (Dihydrofolate reductase [1]): 1.24 µM
IC50 (Dihydrofolate reductase [2]): 10.1 µM

Cc1nc(N)nc(N)c1CCCc1ccccc1
IC50 (Dihydrofolate reductase [1]): 9.9 µM
IC50 (Dihydrofolate reductase [2]): 0.82 µM

Nc1ncc(Cc2cccc3ccccc23)c(N)n1
IC50 (Dihydrofolate reductase [1]): 53.5 µM
IC50 (Dihydrofolate reductase [2]): 29.4 µM

Nc1ccc(S(=O)(=O)c2ccc(N)cc2)cc1 [DAPSONE]
IC50 [3]: 1.18 µM
IC50 [4]: 1.78 µM
IC50 [5]: 12.4 µM
IC50 [6]: 34.4 µM
IC50 [7]: 1.2 µM

Nc1ccc(S(=O)(=O)c2ccc(C(=O)O)cc2)cc1
IC50 [3]: 3.17 µM
IC50 [4]: 2.78 µM
IC50 [6]: 74.2 µM
IC50 [7]: 3.6 µM

OC(Cn1cncn1)(Cn1cncn1)c1ccc(F)cc1F [FLUCONAZOLE]
MIC (Candida albicans [8]): 2 µg/mL (≈ 6.53 µM)
MIC (Candida albicans [9]): 64 µg/mL (≈ 209 µM)
MIC (Candida albicans [10]): 64 µg/mL (≈ 209 µM)
MIC (Candida albicans [11]): ≤ 0.25 µg/mL
MIC (Candida albicans [12]): 1 µg/mL (≈ 3.27 µM)
MIC (Candida albicans [13]): 64 µg/mL (≈ 209 µM)

COc1cc(COc2cnc(N)nc2N)ccc1OCCCNS(=O)(=O)c1ccc(C)cc1
IC50 (Dihydrofolate reductase [1]): 0.538 µM
IC50 (Dihydrofolate reductase [2]): 4.53 µM

Nc1ncc(OCc2ccc(Cl)c(Cl)c2)c(N)n1
IC50 (Dihydrofolate reductase [1]): 3.72 µM
IC50 (Dihydrofolate reductase [2]): 56.7 µM

Nc1ncc(OCc2ccc(OCCCCN3C(=O)c4ccccc4C3=O)cc2)c(N)n1
IC50 (Dihydrofolate reductase [1]): 0.078 µM
IC50 (Dihydrofolate reductase [2]): 6.07 µM

Nc1ncc(NCc2ccc(Cl)c(Cl)c2)c(N)n1
IC50 (Dihydrofolate reductase [1]): 84.8 µM
I50 (Dihydrofolate reductase [2]): > 350 uM l-1

Cc1nc(N)nc(N)c1CCc1ccccc1
IC50 (Dihydrofolate reductase [1]): 4.2 µM
IC50 (Dihydrofolate reductase [2]): 12.8 µM

CNc1ccc(S(=O)(=O)c2ccc(N)cc2)cc1
IC50 [3]: 2 µM
IC50 [4]: 2.81 µM
IC50 [5]: 26.7 µM
IC50 [6]: 46.2 µM
IC50 [7]: 1.29 µM

Nc1ncc(OCc2c(Cl)cccc2Cl)c(N)n1
IC50 (Dihydrofolate reductase [1]): 3.1 µM
IC50 (Dihydrofolate reductase [2]): 2.57 µM

Nc1ncc(OCc2cccc3ccccc23)c(N)n1
MIC (Candida albicans [8]): > 64 µg/mL
MIC (Candida albicans [9]): > 64 µg/mL
MIC (Candida albicans [10]): > 64 µg/mL
IC50 (Dihydrofolate reductase [1]): 0.43 µM
MIC (Candida albicans [11]): 32 µg/mL (≈ 120 µM)
MIC (Nakaseomyces glabratus [14]): 64 µg/mL (≈ 240 µM)
IC50 (Dihydrofolate reductase [2]): 2.63 µM
MIC (Nakaseomyces glabratus [15]): 16 µg/mL (≈ 60.1 µM)
MIC (Candida albicans [12]): 32 µg/mL (≈ 120 µM)
MIC (Nakaseomyces glabratus [16]): 16 µg/mL (≈ 60.1 µM)
MIC (Candida albicans [13]): > 64 µg/mL

Nc1ncc(NCc2ccc3ccccc3c2)c(N)n1
IC50 (Dihydrofolate reductase [1]): 16.1 µM
IC50 (Dihydrofolate reductase [2]): 71.3 µM

Nc1ncc(OCc2ccc(OCCCN3C(=O)c4ccccc4C3=O)cc2)c(N)n1
IC50 (Dihydrofolate reductase [1]): 0.619 µM
IC50 (Dihydrofolate reductase [2]): 15.7 µM

Nc1ccc(S(=O)(=O)c2ccc(O)cc2)cc1
IC50 [3]: 1.61 µM
IC50 [4]: 2.4 µM
I50 [17]: 32.2 µM
IC50 [6]: 34.9 µM
IC50 [7]: 1.5 µM

Nc1ccc(S(=O)(=O)c2ccc(Cl)cc2)cc1
IC50 [3]: 18.7 µM
IC50 [4]: 14.3 µM
IC50 [7]: 13 µM

CN(C)c1ccc(S(=O)(=O)c2ccc(N)cc2)cc1
IC50 [3]: 2.04 µM
IC50 [4]: 3.83 µM
IC50 [5]: 21.5 µM
IC50 [7]: 1.76 µM

COc1ccc(CNc2cnc(N)nc2N)cc1OC
I50 (Dihydrofolate reductase [1]): 125.8 uM l-1
I50 (Dihydrofolate reductase [2]): 197.3 uM l-1

CCNc1ccc(S(=O)(=O)c2ccc(N)cc2)cc1
IC50 [3]: 1.48 µM
IC50 [4]: 3.16 µM
IC50 [6]: 41.7 µM
IC50 [7]: 2.75 µM

Nc1ccc(S(=O)(=O)c2ccccc2)cc1
IC50 [3]: 12 µM
IC50 [4]: 13.3 µM
IC50 [5]: 104 µM
IC50 [6]: 116 µM
IC50 [7]: 12.1 µM
